Screens (PubChem BioAssay)
Compounds with a hit are over-represented: about 1.8% of the library has one in this group of screens.
UHRF1 MBD2 ctr: UHRF1 methyl-DNA binding inhibition | Q96T88 | inhibition, % at 4.4 µM | hit rate 0.75% among 370,000 | UHRF1 binding to methylated oligo, TR-FRET; in the data active means inhibition above about 21%;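 further: UHRF1 SRA domain binding a hemimethylated CpG hairpin DNA probe; 0% = median of test compound wells and 100% = reference inhibitor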
Target sequence (Q96T88 whole entry, looked up, the tested form may be a part): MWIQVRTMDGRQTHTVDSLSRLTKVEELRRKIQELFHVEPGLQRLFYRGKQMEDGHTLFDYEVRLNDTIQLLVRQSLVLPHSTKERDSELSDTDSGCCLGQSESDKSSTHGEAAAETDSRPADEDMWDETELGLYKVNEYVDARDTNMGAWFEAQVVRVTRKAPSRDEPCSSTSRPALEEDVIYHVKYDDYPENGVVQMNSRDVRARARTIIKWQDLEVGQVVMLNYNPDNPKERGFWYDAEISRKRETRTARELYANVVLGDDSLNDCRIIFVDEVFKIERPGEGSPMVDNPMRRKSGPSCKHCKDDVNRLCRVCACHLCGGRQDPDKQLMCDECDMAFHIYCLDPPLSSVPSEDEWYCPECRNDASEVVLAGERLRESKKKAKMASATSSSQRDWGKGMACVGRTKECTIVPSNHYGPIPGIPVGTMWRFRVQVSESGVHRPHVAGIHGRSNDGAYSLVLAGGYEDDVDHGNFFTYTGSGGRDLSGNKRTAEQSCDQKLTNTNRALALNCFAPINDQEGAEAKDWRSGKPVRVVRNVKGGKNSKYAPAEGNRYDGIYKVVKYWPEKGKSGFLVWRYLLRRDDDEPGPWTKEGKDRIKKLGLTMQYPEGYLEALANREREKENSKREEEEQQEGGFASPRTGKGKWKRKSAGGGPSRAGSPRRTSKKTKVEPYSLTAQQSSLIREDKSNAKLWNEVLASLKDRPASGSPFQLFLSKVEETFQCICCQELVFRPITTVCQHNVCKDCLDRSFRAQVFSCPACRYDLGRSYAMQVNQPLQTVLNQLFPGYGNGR
NSD2 inh: blocks human histone methyltransferase NSD2. O96028. NSD2 peptide methylation, AlphaScreen, 120 min. inhibition, % at 12.5 µM. hit rate 0.54% among 310,000. AID 743445; in the data active means inhibition above about 50%
MBD2 inh: blocks human MBD2 binding to methylated DNA. Q9UBB5. TR-FRET, MBD2 binding to methylated oligonucleotide. inhibition, % at 4.4 µM. hit rate 0.31% among 370,000. AID 686964; in the data active means inhibition above about 13%
TDP2 inh: blocks human TDP2 phosphodiesterase activity. recombinant TDP2, T5PNP hydrolysis, p-nitrophenol absorbance 415 nm. inhibition, % at 12.8 µM. hit rate 0.34% among 370,000;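 active means inhibition above the mean of all tested compounds plus 3 SD, set per campaign, cut at about 25% in these data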;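 further: 0% = DMSO with enzyme and 100% = buffer with substrate but no TDP2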
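System – recombinant human TDP2 · Quantity – TDP2 enzyme at 120 nM final · Doses – single concentration, 12.8 µM nominal, with 1% DMSO · Incubation – 2 h at 37 °C · Measured by – epi absorbance of p-nitrophenol freed from T5PNP by hydrolysis · Read-out – % inhibition relative to enzyme-containing and enzyme-free wells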
Casp6 inh: caspase-6 (human) enzyme inhibition; P55212; purified caspase-6, Z-VEID-R110 cleavage fluorescence; inhibition, % at 12.5 µM; hit rate 0.53% among 350,000; AID 686996;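 active means mean inhibition across replicates at least about 35%, with every replicate also reaching that limit, limit read from the data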;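 further: 0% = median of neutral control wells and 100% = no fluorescence left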
LEDGF integ inh: blocks HIV-1 LEDGF/p75-dependent DNA integration | inhibition, % at 3.7 µM | hit rate 0.64% among 370,000 | AID 743269 | TR-FRET IN-LEDGF/p75 DNA integration, Eu/Cy5;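 active means inhibition above the screen-wide mean plus 3 SD, cut at about 13% in these data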;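 further: signal is the Cy5 over europium emission ratio at 671 and 618 nm; 0% = plate median of compound wells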
Alpha artifact: counter-screen for NSD2 inhibitors: AlphaScreen artifacts | shares compounds with NSD2 inh | AlphaScreen artifact counterscreen, preloaded methylated H4 peptide | AC35, µM (highest dose often 10 µM), inactives show at the highest dose activity change, negative = signal loss | hit rate 9.4% among 1,500 | AID 1053174; call rule not given here
Active calls of the source: *; . = no result given.

SMILES | UHRF1 MBD2 ctr | NSD2 inh | MBD2 inh | TDP2 inh | Casp6 inh | LEDGF integ inh | Alpha artifact
O=S(=O)(Nc1cccc2ccccc12)c1cccs1 | 13.7 | . | 0.0 | -3.5 | -2.6 | 1.2 | .
COc1cc(CC(=O)NCC2COc3ccccc3O2)cc(OC)c1OC (stereo not drawn) | -1.0 | 54.2* | 3.9 | 7.6 | -0.6 | -0.9 | -3.2%
COCC#Cc1cnc2c(c1)C(=O)N([C@@H](C)CO)C[C@H](C)[C@@H](CN(C)C(C)=O)O2 | . | . | . | . | -0.3 | . | .
C[C@@H]1CCCCO[C@@H](CN(C)C)[C@@H](C)CN([C@H](C)CO)C(=O)c2cc(NS(C)(=O)=O)ccc2O1 | . | . | . | . | 1.6 | . | .
C[C@H]1CN([C@@H](C)CO)C(=O)CCCn2cc(nn2)CO[C@H]1CN(C)Cc1ccc(C(F)(F)F)cc1 | . | . | . | . | -1.0 | . | .
Cc1nc(-[n+]2nc(-c3ccncc3)nn2-c2ccccc2)sc1C | 11.6 | 69.0* | -0.5 | -5.0 | 15.7 | -5.9 | 2.13µM*
O=C(O)c1ccccc1NS(=O)(=O)c1ccc2ccccc2c1 | -0.1 | 52.1* | -3.4 | 18.2 | 8.5 | 2.4 | -1.4%
Cc1ccc(-c2csc3nc(CN(C)Cc4ccccc4)[nH]c(=O)c23)cc1 | -2.2 | 59.8* | -3.1 | -0.2 | 4.6 | 1.1 | 2.3%
CCOC(=O)C1=C(C)N(c2ccccc2)C(=O)/C1=C\c1cccs1 | -1.5 | 3.2 | -0.1 | 14.5 | . | -1.2 | .
C[C@H](CO)N1C[C@H](C)[C@@H](CN(C)C)Oc2cc(C#CC3(O)CCCC3)ccc2S1(=O)=O | . | . | . | . | 2.1 | . | .
COc1ccc(/C=N/NC(=O)c2cccc(Br)c2)cc1CN1CCOCC1 | -1.8 | 0.9 | -5.1 | 8.5 | 0.4 | 3.3 | .
CC(C)(C)c1cc(CCC(=O)NCCc2ccccn2)cc(C(C)(C)C)c1O | 1.1 | -1.7 | 1.8 | -11.6 | 2.0 | -3.8 | .
O=C(COC(=O)c1ccc([N+](=O)[O-])s1)NCCc1ccccc1 | . | 57.5* | . | . | 99.2* | . | -1.5%
CCc1sc(C(=O)Nc2nc(C)cs2)cc1C | 0.8 | 51.5* | 3.7 | -3.9 | 0.6 | 0.1 | -6.3%
CC(=O)c1cccc(NC(=O)CC2CCCC2)c1 | -2.0 | 52.6* | -3.4 | 0.3 | 1.9 | 0.6 | -2.7%
C=CCn1cnc2c(c1=O)c1nc3ccccc3nc1n2/N=C/c1cc(OC)c(OC)c(OC)c1 | 1.7 | 2.3 | -5.1 | 6.1 | . | 1.1 | .
COc1ccc(-n2nnnc2SCC(=O)c2ccc3c(c2)OCCO3)cc1 | -1.5 | 97.9* | 4.9 | -7.1 | . | -0.2 | -3.5%
Cc1oc(-c2ccccc2F)nc1CS(=O)(=O)CC(=O)NCCCc1ccccc1 | -0.6 | . | 3.2 | 1.6 | -1.7 | 10.6 | .
COC(=O)CC1=NN(c2ccc(OC)cc2)C(=O)/C1=C\c1ccc(Cl)cc1 | -10.7 | 55.0* | -3.3 | 12.6 | 2.0 | -2.5 | -2.4%
CN(CC(=O)Nc1cccc(F)c1)C(=O)c1cc(-c2ccco2)nc2ccccc12 | 18.0 | 1.1 | 10.0 | 9.2 | 10.1 | 6.1 | .
Cc1ccc(N=Cc2ccc(N(C)C)cc2)cc1 | 17.0 | 0.7 | 7.0 | 7.8 | . | 2.2 | .
CCc1ccc2cccc3c2c1N=CN3C | -3.7 | 112.5* | -7.6 | 12.8 | 60.8* | -11.2 | 0.3%
COc1cc(C)c2sc3ccccc3c(=O)c2c1NCCN(C)C | 5.8 | 161.3* | 0.2 | 1.7 | -42.7 | -3.6 | 3.25µM*
O=C(O)C[C@H]1C[C@@H]2c3cc(NC(=O)Nc4ccccc4F)ccc3O[C@@H]2[C@H](CO)O1 | . | . | . | . | -0.5 | . | .
COc1cccc(C#Cc2ccc3c(c2)[C@H]2[C@H](CCN2S(=O)(=O)c2cccc(OC)c2)[C@H](CO)N3)c1 | . | . | . | . | -0.5 | . | .
SMILES | UHRF1 MBD2 ctr | NSD2 inh | MBD2 inh | TDP2 inh | Casp6 inh | LEDGF integ inh | Alpha artifact
O=C(Nc1ccc2c(c1)OCO2)N[C@H]1CC[C@@H](CCNC(=O)C2CC2)O[C@@H]1CO | . | . | . | . | 1.6 | . | .
CC(NC(=O)COC(=O)c1ccc([N+](=O)[O-])s1)c1ccccc1 (stereo not drawn) | 0.5 | 65.6* | -0.5 | -4.5 | . | 6.1 | -4.6%
C[C@@H]1CN([C@@H](C)CO)C(=O)Cc2cc(NS(=O)(=O)c3ccccc3)ccc2O[C@@H]1CN(C)Cc1ccc(C(=O)O)cc1 | . | . | . | . | 0.8 | . | .
N=c1c(C(=O)NCc2ccco2)cc2c(=O)n3ccccc3nc2n1C1CCCC1 | -6.5 | 66.2* | -2.1 | 2.1 | 99.2* | 4.8 | 1.2%
C[C@H]1CN([C@@H](C)CO)C(=O)c2cc(-c3cccnc3)cnc2O[C@@H]1CN(C)C(=O)Cc1cccnc1 | . | . | . | . | 0.7 | . | .
COc1ccc(C(=O)N[C@H](C(=O)NCc2ccc(C)cc2)C(C)C)cc1 | -0.6 | 75.3* | -2.2 | -8.6 | 0.2 | -2.0 | -3.0%
Cc1noc(C)c1NC(=O)N(C)C[C@H]1Oc2ccc(NS(=O)(=O)c3c(C)noc3C)cc2CC(=O)N([C@@H](C)CO)C[C@@H]1C | . | . | . | . | 0.6 | . | .
Cc1c(-c2ccc(/C=N/NC(=O)C(=O)Nc3ccccc3F)o2)cccc1[N+](=O)[O-] | 4.7 | 64.2* | 1.7 | 3.1 | 0.1 | -1.8 | -3.4%
CN1CC2([N+](=O)[O-])CC=C(Oc3ccccc3)C([N+](=O)[O-])(C1)C2 (stereo not drawn) | 0.0 | -1.2 | -1.9 | -10.3 | . | -2.0 | .
CCn1c(SCC(=O)c2ccc(O)c(O)c2)nnc1-c1ccccc1OC | 7.5 | 88.4* | 8.9 | -3.3 | . | 10.5 | -18.8%
O=C(CN(C(=O)c1csnn1)c1cccc2ccccc12)NCc1ccccc1 | -1.7 | 96.5* | -4.4 | 0.7 | -0.7 | -1.0 | 0.9%
CCCC(CCC(=O)Nc1cccc([N+](=O)[O-])c1)C(=O)O (stereo not drawn) | -1.0 | 83.4* | -6.7 | 4.8 | -0.5 | 1.5 | -0.6%
COc1ccc(NC(=O)N(C)C[C@@H]2Oc3cc(C#CCN(C)C)ccc3S(=O)(=O)N([C@@H](C)CO)C[C@@H]2C)cc1 | . | . | . | . | -0.5 | . | .
O=C(NCc1ccco1)Nc1cccc([N+](=O)[O-])c1 | -1.4 | 51.7* | -6.9 | -2.4 | . | 0.9 | -0.8%
CSCC(C)N1CCC(n2nccc2NC(=O)CCCc2ccccc2)CC1 (stereo not drawn) | 1.5 | . | 9.8 | -7.8 | -5.0 | -1.2 | .
Cc1cc(-c2ccc(C)c(S(=O)(=O)N3CCN(c4ccccn4)CC3)c2)on1 | 2.2 | 130.9* | 3.2 | 1.2 | 2.0 | -0.3 | -3.3%
CC(=O)Nc1ccc(NC(=O)C2CC(=O)N=C(N)S2)cc1 (stereo not drawn) | -3.4 | 18.7 | -1.6 | 5.2 | . | 1.2 | .
CCN1CC2CCCC3(C1)C(=O)NC1(CCCCC1)N=C23 (stereo not drawn) | 0.7 | 56.0* | 2.5 | 2.4 | . | 0.3 | -3.9%
COc1ccc2nc(SCC(=O)Nc3cc(C)on3)c(C#N)cc2c1 | -0.3 | 6.1 | 1.9 | -7.1 | 1.1 | -0.5 | .
COc1cc(C(=O)Oc2cccc(/C=N/NC(=O)c3cccnc3)c2)cc(OC)c1OC | 0.7 | 97.9* | 6.0 | -18.2 | -5.1 | -3.8 | -1.1%
